# Experimental data of several laboratories.
# Lines come from different studies, so protocols differ.
# Target: Fibroblast growth factor receptor 1 (FGFR1, Homo sapiens, UniProt P11362)
SMILES,observed,technique,concentration,remaining binding [%]
C[C@@H]1CN(c2cc(-c3nn(C)c4ccc(OC5(C)CC5)cc34)ncn2)C[C@H](C)O1,cell-free assay,competition with immobilised ligand,1 µM,100
CN(C)c1ncc(F)c(-c2cnn3ncccc23)n1,binding,,1 µM,100
Cc1nc(C2CCN(C(=O)c3ccc(OC(F)(F)F)cc3N)CC2)c2ncc(N3CCN(C)CC3)cc2n1,cell-free assay,competition with immobilised ligand,1 µM,100
CCN1CCN(Cc2ccc(C(=O)Nc3ccc(C)c(Oc4ccc5c(c4)CC(=O)N5)c3)cc2C(F)(F)F)CC1,binding,competition with immobilised ligand,1 µM,78
CN(C)c1nccc(-c2cnn3ncccc23)n1,binding,,1 µM,100
CO[C@H]1CC[C@H](CNc2ccc(S(=O)(=O)NC(=O)c3ccc(N4CCN(CC5=C(c6ccc(Cl)cc6)CC(C)(C)CC5)CC4)cc3Oc3cnc4[nH]ccc4c3)cc2[N+](=O)[O-])CC1,cell-free assay,competition with immobilised ligand,1 µM,68
COc1cnc(Nc2cccc(S(N)(=O)=O)c2)nc1N1CCN(c2ccccc2)CC1,binding,competition with immobilised ligand,1 µM,100
N[C@@H]1CCN(c2nccc(-c3cnn4ncccc34)n2)C1,binding,,1 µM,96
C[C@H](NC(=O)c1cnc2n1[C@](C)(Cc1ccc(C#N)cc1)C(=O)N2c1cc(Cl)c(F)c(Cl)c1)C(=O)NC1(c2ccccn2)CC1,cell-free assay,competition with immobilised ligand,1 µM,100
CNC(=O)[C@@H]1CC[C@@H](n2c(-c3ccc4cnccc4c3)nc3ccc(C(=O)NCc4cccc(C(N)=O)c4)cc32)C1,binding,competition with immobilised ligand,1 µM,90
O=C(c1ccc(Nc2nccc(-c3cc4ccccc4s3)n2)cc1)N1CCC(N2CCCC2)CC1,binding,competition with immobilised ligand,1 µM,88
COc1ccnn2ncc(-c3ccnc(N(C)C)n3)c12,binding,,1 µM,86
O=C(Nc1c[nH]nc1C(=O)NC1CCNCC1)c1cc(F)cc(F)c1,binding,competition with immobilised ligand,1 µM,100
CS(=O)(=O)NCC[C@H](NC(=O)c1cncc2c1cnn2-c1ccc(F)cc1)c1ccnc(S(C)(=O)=O)c1,cell-free assay,competition with immobilised ligand,1 µM,87
O=C(c1ccc(Nc2ncc(Cl)c(-c3cc4ccccc4s3)n2)cc1)N1CCC(N2CCCC2)CC1,binding,competition with immobilised ligand,1 µM,36
C[C@@H]1CCN(c2nccc(-c3cnn4ncccc34)n2)C1,binding,,1 µM,100
C[C@@H](c1ccc(-n2cnc3c(N)ncnc32)cc1)N1CCc2nn(C)c(Cc3ccccc3)c2C1=O,binding,competition with immobilised ligand,0.1 µM,94
CN(C)c1nccc(-c2cnc3ncccn23)n1,binding,,1 µM,82
Nc1ncc2c(n1)-c1c([nH]c3ccc(C#CC4CC4)cc13)CCCC2,binding,competition with immobilised ligand,1 µM,79
O=C(O)c1cc(-c2ccc(C3CCNCC3)cc2)c2ccc(-c3ccc(C(F)(F)F)cc3)cc2c1,cell-free assay,competition with immobilised ligand,1 µM,100
c1cnn2ncc(-c3ccnc(N4CCC45COC5)n3)c2c1,binding,,1 µM,100
Cc1cnc(Nc2ccc(C(=O)N3CCC(N4CCCC4)CC3)cc2)nc1-c1cc2ccccc2s1,binding,competition with immobilised ligand,1 µM,10
